Experimental data: ChEMBL document CHEMBL1130199, “Differentiation between partial agonists and neutral 5-HT1B antagonists by chemical modulation of 3-[3-(N,N-dimethylamino)propyl]-4-hydroxy- N-[4-(pyridin-4-yl)phenyl]benzamide (GR-55562)” (J Med Chem, 1997)

Assays:
[1] = biological target: T1, 5-hydroxytryptamine receptor 1A (Homo sapiens, UniProt P08908); assay: Binding affinity for 5-hydroxytryptamine 1A receptor in HeLa transfected cell type using [3H]8-OH-DPAT as radioligand
T1 sequence (P08908 whole entry): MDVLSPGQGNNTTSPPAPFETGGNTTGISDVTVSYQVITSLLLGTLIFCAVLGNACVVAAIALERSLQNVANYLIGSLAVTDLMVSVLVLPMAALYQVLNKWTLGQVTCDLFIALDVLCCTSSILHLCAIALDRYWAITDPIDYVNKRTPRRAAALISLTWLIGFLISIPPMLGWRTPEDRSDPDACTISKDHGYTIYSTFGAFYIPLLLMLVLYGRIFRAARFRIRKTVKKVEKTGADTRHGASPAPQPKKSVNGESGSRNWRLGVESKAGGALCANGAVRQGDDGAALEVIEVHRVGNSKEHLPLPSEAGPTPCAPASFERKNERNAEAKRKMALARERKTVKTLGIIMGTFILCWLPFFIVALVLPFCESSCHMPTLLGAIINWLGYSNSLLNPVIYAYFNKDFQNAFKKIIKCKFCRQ
In short: (§1)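 Radioligand binding on membranes from HeLa/HA7 cells (h5-HT1A), transfected Cos-7 cells (h5-HT1D) or C6-glia cells stably transfected with h5-HT1B. Values are mean or mean ± SD of 2–3 independent experiments, each in triplicate.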

[2] = biological target: T2, 5-hydroxytryptamine receptor 1B (Homo sapiens, UniProt P28222); assay: Binding affinity for 5-hydroxytryptamine 1B receptor in C6-glial transfected cell type using [3H]GR-125743 as radioligand; in short: as §1
T2 sequence (P28222 whole entry): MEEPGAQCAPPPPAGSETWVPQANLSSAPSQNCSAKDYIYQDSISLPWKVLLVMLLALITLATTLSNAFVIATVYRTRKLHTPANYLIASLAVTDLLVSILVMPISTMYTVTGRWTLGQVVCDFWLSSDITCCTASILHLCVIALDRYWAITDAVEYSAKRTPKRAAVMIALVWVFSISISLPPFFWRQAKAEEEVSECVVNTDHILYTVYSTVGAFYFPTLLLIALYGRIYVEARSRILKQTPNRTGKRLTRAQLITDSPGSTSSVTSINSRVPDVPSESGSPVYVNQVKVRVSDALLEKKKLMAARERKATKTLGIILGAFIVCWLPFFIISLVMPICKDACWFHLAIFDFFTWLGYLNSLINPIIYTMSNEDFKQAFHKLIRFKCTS

[3] = biological target: 5-hydroxytryptamine receptor 1D (Homo sapiens, UniProt P28221); assay: Binding affinity for 5-hydroxytryptamine 1D receptor in Cos-7 transfected cell type using [3H]5-CT as radioligand; in short: as §1
Chain of 5-hydroxytryptamine receptor 1D (P28221 whole entry): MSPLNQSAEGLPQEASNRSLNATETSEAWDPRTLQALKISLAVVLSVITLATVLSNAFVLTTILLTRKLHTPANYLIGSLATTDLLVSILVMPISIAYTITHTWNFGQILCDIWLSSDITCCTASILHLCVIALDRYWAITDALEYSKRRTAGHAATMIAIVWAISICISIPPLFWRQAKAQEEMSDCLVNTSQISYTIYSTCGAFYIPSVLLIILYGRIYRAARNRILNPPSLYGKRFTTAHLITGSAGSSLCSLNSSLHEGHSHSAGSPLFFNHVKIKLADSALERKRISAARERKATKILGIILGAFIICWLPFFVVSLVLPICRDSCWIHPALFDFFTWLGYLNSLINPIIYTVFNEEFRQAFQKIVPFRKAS

[4] = biological target: T2, 5-hydroxytryptamine receptor 1B; assay: Intrinsic activity for Antagonism of 5-hydroxytryptamine 1B receptor-mediated stimulation of [35S]GTP gamma S binding; assay type: functional
In short: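 [35S]GTPγS binding to C6-glia/h5-HT1B membranes (20–120 μg protein) in 20 mM Hepes pH 7.4 with 30 μM GDP, 100 mM NaCl, 3 mM MgCl2 and 0.2 mM ascorbate. Compound was incubated 30 min at 25 °C, then 500 pM [35S]GTPγS was added for 30 min. Emax is given as % of the response to 10 μM 5-HT, and EC50 is relative to each compound's own maximum. Mean ± SD of 2–4 experiments, each in triplicate.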

[5] = Determined KB value of the compound; assay type: functional
In short: (§2)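 Membranes of C6-glia cells stably expressing h5-HT1B were preincubated with zolmitriptan concentration series, with or without antagonist (1 μM or 10 μM), in 20 mM Hepes pH 7.4 containing 30 μM GDP, 100 mM NaCl, 3 mM MgCl2 and 0.2 mM ascorbic acid, 30 min at 25 °C. [35S]GTPγS (500 pM) was then added for 30 min. pA2 was derived from concentration ratios. Mean ± SD of 2–4 experiments, each in triplicate.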

[6] = Antagonism of the zolmitriptan-mediated response tested at 1 uM; assay type: functional; in short: as §2
[7] = biological target: T2, 5-hydroxytryptamine receptor 1B; assay: Binding affinity for 5-hydroxytryptamine 1B receptor in C6-glial transfected cell type using [3H]5-CT as radioligand; in short: as §1
[8] = Antagonism of the zolmitriptan-mediated response tested at 10 uM; assay type: functional; in short: as §2

Compound	Ki [1]	Ki [2]	Ki [3]	Activity [4]	Kb [5]	EC50 [6]	Ki [7]	EC50 [8]
COc1ccc(C(=O)Nc2ccc(-c3ccncc3)cc2)cc1CCCN(C)C	> 1000 nM	15.4 nM	540 nM	4	22.7 nM	2850 nM	70.1 nM	–
COc1ccc(C(=O)Nc2ccc(-c3ccncc3)cc2)cc1/C=C/CN(C)C	> 1000 nM	18.8 nM	560 nM	23	–	–	13.6 nM	4300 nM
COc1ccc(C(=O)Nc2ccc(-c3ccncc3)cc2)cc1C=CCN(C)C	633 nM	6.1 nM	169 nM	2.3	19.4 nM	3300 nM	19 nM	–
CN(C)CCCc1cc(C(=O)Nc2ccc(-c3ccncc3)cc2)ccc1O [GR-55562]	842 nM	14 nM	700 nM	-3.7	21.3 nM	3000 nM	12.1 nM	–
COc1ccc(C(=O)Nc2ccc(-c3ccncc3)cc2)cc1C#CCN(C)C	> 1000 nM	22.3 nM	1200 nM	32.3	–	–	16.2 nM	837 nM
